From ChEMBL document CHEMBL1142087 (Antimicrob Agents Chemother, 2007)
The source made the active and inactive calls. The calls are words filed in the database; no cut-off is given here.

Assays:
Mus musculus [1] = experiment: Effect on survival of BALB/c mouse infected with influenza A virus (A/duck/Minnesota/1525/1981 (H5N1)) at 300 mg/kg/day, po qid for 5 days administered 1 hr after infection relative to carboxymethyl cellulose; assay type: functional, organism-based
Mus musculus [2] = experiment: Effect on survival of BALB/c mouse infected with influenza A virus (A/duck/Minnesota/1525/1981 (H5N1)) at 3 mg/kg/day, po once daily for 5 days administered 1 hr after infection relative to carboxymethyl cellulose; assay type: functional, organism-based
Mus musculus [3] = experiment: Lowering of arterial oxygen saturation decline in BALB/c mouse infected with influenza A virus (A/duck/Minnesota/1525/1981 (H5N1)) at 300 mg/kg/day, po once daily for 5 days administered 1 hr after infection measured on day 11 relative to carboxymethyl cellulose; assay type: functional
Mus musculus [4] = experiment: Lowering of arterial oxygen saturation decline in BALB/c mouse infected with influenza A virus (A/duck/Minnesota/1525/1981 (H5N1)) at 30 mg/kg/day, po once daily for 5 days administered 1 hr after infection measured on day 11 relative to carboxymethyl cellulose; assay type: functional
Mus musculus [5] = experiment: Lowering of arterial oxygen saturation decline in BALB/c mouse infected with influenza A virus (A/duck/Minnesota/1525/1981 (H5N1)) at 10 mg/kg/day, po once daily for 5 days administered 1 hr after infection measured on day 11 relative to carboxymethyl cellulose; assay type: functional
Mus musculus [6] = experiment: Effect on survival of BALB/c mouse infected with influenza A virus (A/duck/Minnesota/1525/1981 (H5N1)) at 300 mg/kg/day, po qid for 5 days administered 84 hrs after infection relative to carboxymethyl cellulose; assay type: functional, organism-based
Mus musculus [7] = experiment: Inhibition of increase in lung weight of BALB/c mouse infected with influenza A virus (A/duck/Minnesota/1525/1981 (H5N1)) at 300 mg/kg/day, po qid for 5 days administered 1 hr after infection measured on day 6 relative to carboxymethyl cellulose; assay type: functional
Mus musculus [8] = experiment: Lowering of Arterial oxygen saturation decline in BALB/c mouse infected with influenza A virus (A/duck/Minnesota/1525/1981 (H5N1)) at 100 mg/kg/day, po qid for 5 days administered 1 hr after infection measured on day 11 relative to carboxymethyl cellulose; assay type: functional
How it was run: (§1)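 Arterial oxygen saturation was measured by pulse oximeter, with the ear probe placed on the thigh and read after 30 s stabilization. Values were taken on day 11, 10 mice per group. Mice dead from infection were assigned 75%. Means were compared with CMC controls by t test.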

Mus musculus [9] = experiment: Lowering of Arterial oxygen saturation decline in BALB/c mouse infected with influenza A virus (A/duck/Minnesota/1525/1981 (H5N1)) at 33 mg/kg/day, po qid for 5 days administered 1 hr after infection measured on day 11 relative to carboxymethyl cellulose; assay type: functional
Mus musculus [10] = experiment: Effect on survival in BALB/c mouse infected with influenza A virus (A/duck/Minnesota/1525/1981 (H5N1)) at 600 mg/kg/day, po administered 4 hrs after infection relative to carboxymethyl cellulose; assay type: functional, organism-based
Mus musculus [11] = experiment: Effect on survival in BALB/c mouse infected with influenza A virus (A/duck/Minnesota/1525/1981 (H5N1)) at 300 mg/kg/day, po administered 12 hrs after infection relative to carboxymethyl cellulose; assay type: functional, organism-based
Mus musculus [12] = experiment: Effect on survival in BALB/c mouse infected with influenza A virus (A/duck/Minnesota/1525/1981 (H5N1)) at 300 mg/kg/day, po administered 24 hrs after infection relative to carboxymethyl cellulose; assay type: functional, organism-based
Mus musculus [13] = experiment: Effect on survival in BALB/c mouse infected with influenza A virus (A/duck/Minnesota/1525/1981 (H5N1)) at 600 mg/kg/day, po administered 48 hrs after infection relative to carboxymethyl cellulose; assay type: functional, organism-based
Mus musculus [14] = experiment: Effect on survival in BALB/c mouse infected with influenza A virus (A/duck/Minnesota/1525/1981 (H5N1)) at 600 mg/kg/day, po administered 60 hrs after infection relative to carboxymethyl cellulose; assay type: functional, organism-based
Mus musculus [15] = experiment: Effect on survival of BALB/c mouse infected with influenza A virus (A/duck/Minnesota/1525/1981 (H5N1)) at 300 mg/kg/day, po twice daily for 5 days administered 1 hr after infection relative to carboxymethyl cellulose; assay type: functional, organism-based
Mus musculus [16] = experiment: Lowering of arterial oxygen saturation decline in BALB/c mouse infected with influenza A virus (A/duck/Minnesota/1525/1981 (H5N1)) at 3 mg/kg/day, po once daily for 5 days administered 1 hr after infection measured on day 11 relative to carboxymethyl cellulose; assay type: functional
Mus musculus [17] = experiment: Effect on survival of BALB/c mouse infected with influenza A virus (A/duck/Minnesota/1525/1981 (H5N1)) at 300 mg/kg/day, po qid for 5 days administered 24 hrs after infection relative to carboxymethyl cellulose; assay type: functional, organism-based
Mus musculus [18] = experiment: Effect on survival of BALB/c mouse infected with influenza A virus (A/duck/Minnesota/1525/1981 (H5N1)) at 300 mg/kg/day, po qid for 5 days administered 60 hrs after infection relative to carboxymethyl cellulose; assay type: functional, organism-based
Mus musculus [19] = experiment: Lowering of arterial oxygen saturation decline in BALB/c mouse infected with influenza A virus (A/duck/Minnesota/1525/1981 (H5N1)) at 300 mg/kg/day, po qid for 5 days administered 36 hrs after infection measured on day 11 relative to carboxymethyl cellulose; assay type: functional
Mus musculus [20] = experiment: Lowering of arterial oxygen saturation decline in BALB/c mouse infected with influenza A virus (A/duck/Minnesota/1525/1981 (H5N1)) at 300 mg/kg/day, po qid for 5 days administered 48 hrs after infection measured on day 11 relative to carboxymethyl cellulose; assay type: functional
Mus musculus [21] = experiment: Lowering of arterial oxygen saturation decline in BALB/c mouse infected with influenza A virus (A/duck/Minnesota/1525/1981 (H5N1)) at 300 mg/kg/day, po qid for 5 days administered 72 hrs after infection measured on day 11 relative to carboxymethyl cellulose; assay type: functional
Mus musculus [22] = experiment: Lowering of arterial oxygen saturation decline in BALB/c mouse infected with influenza A virus (A/duck/Minnesota/1525/1981 (H5N1)) at 300 mg/kg/day, po qid for 5 days administered 84 hrs after infection measured on day 11 relative to carboxymethyl cellulose; assay type: functional
Mus musculus [23] = experiment: Lowering of arterial oxygen saturation decline in BALB/c mouse infected with influenza A virus (A/duck/Minnesota/1525/1981 (H5N1)) at 300 mg/kg/day, po qid for 5 days administered 96 hrs after infection measured on day 11 relative to carboxymethyl cellulose; assay type: functional
Mus musculus [24] = experiment: Lowering of arterial oxygen saturation decline in BALB/c mouse infected with influenza A virus (A/duck/Minnesota/1525/1981 (H5N1)) at 300 mg/kg/day, po qid for 5 days administered 120 hrs after infection measured on day 11 relative to carboxymethyl cellulose; assay type: functional
Mus musculus [25] = experiment: Lowering of Arterial oxygen saturation decline in BALB/c mouse infected with influenza A virus (A/duck/Minnesota/1525/1981 (H5N1)) at 3 mg/kg/day, po twice daily for 5 days administered 1 hr after infection measured on day 11 relative to carboxymethyl cellulose; assay type: functional; how it was run: as §1

NC(=O)c1nc(F)cnc1O [FAVIPIRAVIR]
Activity (Mus musculus [1]): Active
Activity (Mus musculus [2]): inactive
Activity (Mus musculus [3]): 82.7%
Activity (Mus musculus [4]): 81.4%
Activity (Mus musculus [5]): 77%
Activity (Mus musculus [6]): Active
Activity (Mus musculus [7]): 146 mg
Activity (Mus musculus [8]): 85.9%
Activity (Mus musculus [9]): 84.8%
Activity (Mus musculus [10]): Active
Activity (Mus musculus [11]): Active
Activity (Mus musculus [12]): Active
Activity (Mus musculus [13]): Active
Activity (Mus musculus [14]): Active
Activity (Mus musculus [15]): Active
Activity (Mus musculus [16]): 75%
Activity (Mus musculus [17]): Active
Activity (Mus musculus [18]): Active
Activity (Mus musculus [19]): 84.6%
Activity (Mus musculus [20]): 87.1%
Activity (Mus musculus [21]): 84.1%
Activity (Mus musculus [22]): 81.7%
Activity (Mus musculus [23]): 81.2%
Activity (Mus musculus [24]): 76%
Activity (Mus musculus [25]): 75%
